Measurements as given in ChEMBL document CHEMBL1124740, “Design, synthesis, and 5-lipoxygenase-inhibiting properties of 1-thio-substituted butadienes” (J Med Chem, 1990).

Assays:
[1] = target: T1, Polyunsaturated fatty acid 5-lipoxygenase (Rattus norvegicus, UniProt P12527); test: Inhibition of 5-lipoxygenase in rat RBL-1 cells; type: cell-based
T1 sequence (P12527 whole entry): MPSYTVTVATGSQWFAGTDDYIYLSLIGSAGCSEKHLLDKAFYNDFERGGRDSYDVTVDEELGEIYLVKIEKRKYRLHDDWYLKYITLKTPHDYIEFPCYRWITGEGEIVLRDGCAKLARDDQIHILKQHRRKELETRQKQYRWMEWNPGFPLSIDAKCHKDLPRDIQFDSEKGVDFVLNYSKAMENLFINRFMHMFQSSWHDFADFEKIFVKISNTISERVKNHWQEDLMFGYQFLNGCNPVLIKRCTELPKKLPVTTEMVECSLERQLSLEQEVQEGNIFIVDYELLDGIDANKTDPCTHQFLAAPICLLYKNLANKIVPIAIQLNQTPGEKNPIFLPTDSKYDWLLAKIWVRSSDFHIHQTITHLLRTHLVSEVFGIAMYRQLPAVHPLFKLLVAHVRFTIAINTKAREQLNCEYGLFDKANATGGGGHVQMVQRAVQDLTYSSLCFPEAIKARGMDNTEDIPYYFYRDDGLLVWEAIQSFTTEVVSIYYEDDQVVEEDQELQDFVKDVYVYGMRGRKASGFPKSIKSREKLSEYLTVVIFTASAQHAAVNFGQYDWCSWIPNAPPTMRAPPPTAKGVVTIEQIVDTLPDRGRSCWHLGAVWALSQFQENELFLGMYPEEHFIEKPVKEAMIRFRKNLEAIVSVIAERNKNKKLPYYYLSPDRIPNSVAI
Procedure, shortened: (§1)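 It was preincubated 5 min at 25 °C with compound or vehicle (2% DMSO) in 0.5 mL of 50 mM KH2PO4, 50 µM ATP, pH 7.0, then substrate was added. Inhibition was taken as the ratio of substrate remaining without versus with inhibitor. IC50 was obtained by linear regression of % inhibition against log concentration.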

[2] = In vitro methemoglobin Induction at 10e-4 M in lysed human red blood cells; type: functional
Procedure, shortened: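 Human red blood cells were lysed, and conversion of their hemoglobin to methemoglobin was followed spectrophotometrically in vitro.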

Mus musculus [3] = species: Mus musculus; test: In vitro inhibition of zymosan-stimulated release of Leukotriene C4 from intact mouse peritoneal macrophages following 60-min pretreatment/[…]; type: functional
Procedure, shortened: (§2)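 Mouse peritoneal macrophages collected by lavage, isolated by adherence and kept in Dulbecco's modified Eagle medium. Cells were pretreated with compound for 60 min, then challenged with opsonized zymosan. LTC4 in cell-free supernatant was measured by radioimmunoassay 3 h after challenge.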

Mus musculus [4] = test: Inhibition of 5-lipoxygenase in vivo by the measurement of LTC4 release after intraperitoneal 15 min pretreatment (45 min challenge) of mice with a dose of 20 mg/kg; type: functional; conditions: ip
[5] = target: T2, Polyunsaturated fatty acid 5-lipoxygenase (Rattus norvegicus) (UniProt P12527); test: Inhibitory activity against 5-lipoxygenase in RBL-1 cells at a concentration 40 uM.; type: cell-based
T2 sequence (whole entry): T1 sequence (P12527 whole entry)
Procedure, shortened: as §1, with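 “Enzyme source was a 100000g supernatant of RBL-1 cells (2.5 × 10^6 cell equivalents). It” for “It”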

[6] = target: T2, Polyunsaturated fatty acid 5-lipoxygenase (Rattus norvegicus); test: Inhibitory activity against 5-lipoxygenase in RBL-1 cells at a concentration 40 uM; type: cell-based
Procedure, shortened: as §1, with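 “Enzyme source was a 100000g supernatant of RBL-1 cells (2.5 × 10^6 cell equivalents). It” for “It”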

[7] = Inhibition of 12-HETE mammalian lipoxygenase at a concentration 20 uM; type: functional
Procedure, shortened: (§3)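 Enzyme source was a 100000g supernatant from human polymorphonuclear cells isolated to 95% purity. It was preincubated with or without compound for 10 min at 20 °C in phosphate-buffered saline (pH 8.3) with 0.5 mM MgCl2. The reaction was started with 120 μM arachidonic acid and stopped with citric acid after 5 min. Products were detected by UV at 272 and 232 nm, with PGB2 as internal standard.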

[8] = Inhibition of 15-HETE mammalian lipoxygenase at a concentration 20 uM; type: functional; procedure, shortened: as §3
[9] = Inhibition of 5-HETE mammalian lipoxygenase at a concentration 20 uM; type: functional; procedure, shortened: as §3
[10] = Inhibition of LTB4 mammalian lipoxygenase at a concentration 20 uM; type: functional; procedure, shortened: as §3
[11] = target: T2, Polyunsaturated fatty acid 5-lipoxygenase (Rattus norvegicus); test: Inhibitory activity against 5-lipoxygenase in RBL-1 cells at 40 uM concentration; type: cell-based
Procedure, shortened: as §1, with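 “Enzyme source was a 100000g supernatant of RBL-1 cells (2.5 × 10^6 cell equivalents). It” for “It”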

[12] = Potentiation of 15-HETE mammalian lipoxygenase at a concentration 20 uM; type: functional; procedure, shortened: as §3
Mus musculus [13] = species: Mus musculus; test: In vitro inhibition of zymosan stimulated release of Leukotriene C4 from intact mouse peritoneal macrophages; type: functional; procedure, shortened: as §2

## CCCCCCCC/C=C\C/C=C\C=C\SCCCC(=O)O
[1]
  IC50: 7.2 µM

## CCCCCCCCCCC/C=C\C=C\SCCCC(=O)OC
[1]
  IC50: 22 µM
[2]
  Induction: <3%
Mus musculus [3]
  IC50: > 60 µM
Mus musculus [4]
  inhibition in vivo at 20 mg/kg: 10%

## CCCCCCCCC#CC/C=C\C=C\Sc1ccc(C(=O)OC)cc1
[5]
  inhibition: 21%

## CCCCCCCCC#CC/C=C\C=C\Sc1ccccc1C(=O)OC
[5]
  inhibition: 45%

## CCCCCCCC/C=C\C/C=C\C=C\SCCC(=O)OC
[6]
  inhibition: 47%

## CC1=NN(CCOc2ccc3ccccc3c2)C(=O)C1 [NAFAZATROM]
[2]
  Induction: <3%
[7]
  inhibition: 58%
[8]
  inhibition: 30%
[9]
  inhibition: 68%
[10]
  inhibition: 65%

## COc1ccc2c(c1)c(CC(=O)O)c(C)n2C(=O)c1ccc(Cl)cc1 [INDOMETHACIN]
[1]
  IC50: > 20 µM

## NC1=NN(c2cccc(C(F)(F)F)c2)CC1 [BW-755C]
[2]
  Induction: 17%

## CC#CC/C=C\C=C\SCCCC(=O)OC
[11]
  inhibition: 32%

## CCCCCCCC/C=C\C/C=C\C=C\SCCCC(=O)OC
[1]
  IC50: 6.2 µM
[2]
  Induction: <3%
[7]
  inhibition: 0%
[9]
  inhibition: 58%
[10]
  inhibition: 60%
[12]
  Potentiation: 20%
Mus musculus [13]
  IC50: 22 µM
Mus musculus [4]
  inhibition in vivo at 20 mg/kg: 80%
